Like-named read-outs stand apart in the source and are kept apart here.
Tests used:
WM115 melanoma cells = assay: Cellular assays, EC50 quoted in text without S100B level; type: cell-based, human; conditions: for S100B-dependent killing (high vs low S100B cells): S100B-knockdown cell lines, result in words; for EC50: Homo sapiens
Ca^2+-S100B = target: T1, Ca^2+-S100B (Rattus norvegicus, UniProt P04631); assay: HSQC NMR of Ca2+-loaded S100B with SBiX compounds; type: binding; conditions: result in words; for effect on NMR spectra of Ca^2+-S100B (chemical shift perturbations / broadening): compared with pentamidine and heptamidine
T1 sequence (P04631 1-92): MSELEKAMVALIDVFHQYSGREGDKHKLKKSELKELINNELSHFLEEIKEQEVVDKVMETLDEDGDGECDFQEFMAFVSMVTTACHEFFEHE
Outline: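 Samples: 15N-labelled rat S100B (purified >99%) at 0.1 mM subunit with 0.125 mM test compound, 10 mM CaCl2, 15 mM NaCl, 0.34 mM NaN3, 0.2% TPEN, 5% DMSO-d6, 10% D2O, 10 mM HEPES pH 7.2. 1H-15N HSQC spectra; 15N shifts indirectly referenced (ratio 0.10132905). Spectra were inspected visually for combined 1H+15N chemical shift perturbations to map the binding site.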

Ca^2+-loaded S100B = target: T2, Ca^2+-loaded S100B (Rattus norvegicus, UniProt P04631); assay: Fluorescence polarization competition assay; type: binding; conditions: Site 1 probe; result in words
T2 sequence (P04631 1-92): T1 sequence (P04631 1-92)
Outline: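 Competition of test compound with 10 nM TAMRA-labelled TRTK12 peptide (CapZ residues 265-276), bound to Site 1 of 1 μM rat S100B, all final concentrations. Compound titrated from the highest attainable concentration. Fluorescence polarization read at room temperature, ex 544 nm/em 590 nm.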

[1] = tested on: WM115 melanoma cells transfected with shRNA^S100B (low S100B); assay: SYBR Green cell proliferation; type: cell-based, human; conditions: read-out: Low S100B EC50 Mean ± S.D.
[2] = WM-115, read-out: EC50 in cellular assays

| EC50 (WM115 melanoma cells; [2]) | binding to Ca^2+-S100B as measured using NMR (Ca^2+-S100B) | ability to compete with TAMRA-TRTK probe in FPCA (Ca^2+-loaded S100B) | Compound | also measured |
| --- | --- | --- | --- | --- |
|  |  |  | N=C(N)c1ccc(OCCCCCCCOc2ccc(C(=N)N)cc2)cc1 [4a, Heptamidine] | S100B-dependent killing (high vs low S100B cells) (WM115 melanoma cells): selectivity in killing melanoma cells with high S100B over those with low S100B was clearly observed |
|  |  |  | N=C(N)c1ccc(OCCCCCOc2ccc(C(=N)N)cc2)cc1 [4b, pentamidine, reference compound] | EC50 (WM115 melanoma cells; WM-115, read-out: ^CellsEC50): 26 µM |
|  |  |  | c1cc(C2=NCCN2)ccc1OCCCCCOc1ccc(C2=NCCN2)cc1 [5b, 1,5-bis(4-(4,5-dihydro-1H-imidazol-2-yl)phenoxy)pentane] | effect on NMR spectra of Ca^2+-S100B (chemical shift perturbations / broadening) (Ca^2+-S100B): significant broadening |
|  |  |  | c1cc(C2=NCCN2)ccc1OCCCCCCOc1ccc(C2=NCCN2)cc1 [5c, 1,6-bis(4-(4,5-dihydro-1H-imidazol-2-yl)phenoxy)hexane] | effect on NMR spectra of Ca^2+-S100B (chemical shift perturbations / broadening) (Ca^2+-S100B): significant broadening |
|  |  |  | c1cc(C2=NCCN2)ccc1OCCCCCCCCOc1ccc(C2=NCCN2)cc1 [5d, 1,8-bis (4-(4,5-dihydro-1H-imidazol-2-yl)phenoxy) octane] | effect on NMR spectra of Ca^2+-S100B (chemical shift perturbations / broadening) (Ca^2+-S100B): significant broadening |
| 200 to 600 µM |  |  | c1cc(C2=NCCCN2)ccc1OCCCCCCCOc1ccc(C2=NCCCN2)cc1 [6a, 1,7-bis (4-(1,4,5,6-tetrahydropyrimidin-2-yl)phenoxy)heptane] |  |
| 200 to 600 µM |  |  | c1cc(C2=NCCCN2)ccc1OCCCCCOc1ccc(C2=NCCCN2)cc1 [6b, 1,5-bis(4-(1,4,5,6-tetrahydropyrimidin-2-yl)phenoxy)pentane] | effect on NMR spectra of Ca^2+-S100B (chemical shift perturbations / broadening) (Ca^2+-S100B): significant broadening |
| 25 to 45 µM |  |  | c1cc(C2=NCCCN2)ccc1OCCCCCCOc1ccc(C2=NCCCN2)cc1 [6c, 1,6-bis(4-(1,4,5,6-tetrahydropyrimidin-2-yl)phenoxy)hexane] |  |
| 25 to 45 µM |  |  | c1cc(C2=NCCCN2)ccc1OCCCCCCCCOc1ccc(C2=NCCCN2)cc1 [6d, 1,8-bis(4-(1,4,5,6-tetrahydropyrimidin-2-yl)phenoxy)octane] |  |
| 5 to 20 µM |  |  | c1cc(C2=NCCCCN2)ccc1OCCCCCCCOc1ccc(C2=NCCCCN2)cc1 [7a, 1,7-bis(4-(4,5,6,7-tetrahydro-1H-1,3-diazepin-2-yl)phenoxy)heptane] |  |
| 5 to 20 µM |  |  | c1cc(C2=NCCCCN2)ccc1OCCCCCOc1ccc(C2=NCCCCN2)cc1 [7b, 1,5-bis (4-(4,5,6,7-tetrahydro-1H-1,3-diazepin-2-yl)phenoxy)pentane] |  |
| 250 to 300 µM |  |  | c1cc(C2=NCCCCN2)ccc1OCCCCCCOc1ccc(C2=NCCCCN2)cc1 [7c, 1,6-bis(4-(4,5,6,7-tetrahydro-1H-1,3-diazepin-2-yl)phenoxy)hexane] |  |
| 5 to 20 µM |  |  | c1cc(C2=NCCCCN2)ccc1OCCCCCCCCOc1ccc(C2=NCCCCN2)cc1 [7d, 1,8-bis (4-(4,5,6,7-tetrahydro-1H-1,3-diazepin-2-yl)phenoxy)octane] |  |
|  | interacted | found to compete | N=C(NCCCCCCCN)c1ccc(OCCCCCCCOc2ccc(C(=N)NCCCCCCCN)cc2)cc1 [9a, 4,4′-(heptane-1,7-diylbis(oxy))bis(N-(7-aminoheptyl)benzimidamide)] | effect on NMR spectra of Ca^2+-S100B (chemical shift perturbations / broadening) (Ca^2+-S100B): significant broadening |
|  | interacted | found to compete | N=C(NCCCCCCCN)c1ccc(OCCCCCCCCOc2ccc(C(=N)NCCCCCCCN)cc2)cc1 [9b, 4,4′-(octane-1,8-diylbis (oxy))bis(N-(7-aminoheptyl)benzimidamide)] | effect on NMR spectra of Ca^2+-S100B (chemical shift perturbations / broadening) (Ca^2+-S100B): significant broadening |
| 40 to 50 µM | bound weakly | neither was able to compete | N=C(N)c1ccc(OCCCN(CCCOc2ccc(C(=N)N)cc2)Cc2ccccc2)cc1 [16a, 4,4′-(((benzylazanediyl)bis(propane-3,1-diyl))bis(oxy))dibenzimidamide] |  |
| > 500 µM | bound weakly | neither was able to compete | CCCN(CCCOc1ccc(C(=N)N)cc1)CCCOc1ccc(C(=N)N)cc1 [16b, 4,4′-(((propylazanediyl)bis(propane-3,1-diyl))bis(oxy))dibenzimidamide] |  |
| 35 to 40 µM | interacted | found to compete | N=C(NCCCCCN)c1ccc(OCCCCCOc2ccc(C(=N)NCCCCCN)cc2)cc1 [compound 8, 4,4′-(pentane-1,5-diylbis(oxy))bis(N-(5-aminopentyl)benzimidamide)] |  |
| < 1 µM | ability to bind | neither was able to compete | N=C(NC(=O)Nc1ccccc1)c1ccc(OCCCCCCCOc2ccc(C(=N)NC(=O)Nc3ccccc3)cc2)cc1 [compound 10, 4,4′-(heptane-1,7-diylbis(oxy))bis(N-(phenylcarbamoyl)benzimidamide)] |  |
| 130 to 150 µM | ability to bind | neither was able to compete | CNC(=O)NC(=N)c1ccc(OCCCCCCCOc2ccc(C(=N)NC(=O)NC)cc2)cc1 [compound 11, 4,4′-(heptane-1,7-diylbis (oxy))bis(N-(methylcarbamoyl)benzimidamide)] |  |
|  | found to bind | found to inhibit TAMRA-TRTK binding | N=C(N)c1ccc(Oc2ccc(-c3cc4ccc(C(=N)N)cc4[nH]3)cc2)cc1 [compound 17, 2-(4-(4-carbamimidoylphenoxy)phenyl)-1H-indole-6-carboximidamide] | S100B-dependent killing (high vs low S100B cells) (WM115 melanoma cells): no S100B-dependent killing |
|  |  |  | hexamidine [4c] | EC50 [1]: 234 ± 7.9 µM |
